Assay results from ChEMBL document CHEMBL1125431, “2-substituted 3-(aminooxy)propanamines as inhibitors of ornithine decarboxylase: synthesis and biological activity” (J Med Chem, 1992).

Tests used:
Ornithine decarboxylase = molecular target: T1, Ornithine decarboxylase (Rattus norvegicus, UniProt P09057); assay: Inhibitory activity against Rat liver ornithine decarboxylase (ODC)
T1 sequence (P09057 whole entry): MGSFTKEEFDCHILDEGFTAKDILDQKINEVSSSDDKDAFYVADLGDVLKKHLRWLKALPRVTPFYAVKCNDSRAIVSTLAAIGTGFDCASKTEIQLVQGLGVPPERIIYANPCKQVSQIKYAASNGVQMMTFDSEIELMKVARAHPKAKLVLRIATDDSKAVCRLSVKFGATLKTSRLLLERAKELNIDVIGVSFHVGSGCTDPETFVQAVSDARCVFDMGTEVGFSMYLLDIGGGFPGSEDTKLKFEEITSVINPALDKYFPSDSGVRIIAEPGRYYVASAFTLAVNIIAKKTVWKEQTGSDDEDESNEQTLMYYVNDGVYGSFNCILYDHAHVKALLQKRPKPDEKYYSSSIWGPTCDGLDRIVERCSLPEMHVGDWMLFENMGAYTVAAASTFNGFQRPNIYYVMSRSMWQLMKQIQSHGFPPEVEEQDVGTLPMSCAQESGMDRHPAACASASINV
Procedure, shortened: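 Partially purified rat liver ODC. Reaction at 37 °C for up to 1 h in 100 mM Tris-HCl pH 7 with 4 mM EDTA, 4 mM DTT, 0.4 mM pyridoxal phosphate and 0.21 mM L-ornithine spiked with L-[1-¹⁴C]ornithine. Inhibitor, in 10 mM Tris pH 7, added with substrate. Released ¹⁴CO₂ trapped on alkali filter; acid stop; scintillation counting. IC50 by linear regression of log concentration versus % activity (95–5% range).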

T-24 [1] = assay: Inhibitory activity against Human T24 bladder carcinoma cells; type: functional, cell-based
T-24 [2] = assay: The compound was tested for anti proliferative activity against Human T24 bladder carcinoma cells; type: functional, cell-based

Structure (SMILES): NCC(Cl)CON (configuration not stated)
- IC50 (Ornithine decarboxylase): 93 nM
- IC50 (T-24 [1]): 6.3 µM

Structure (SMILES): CN(C)CC(O)CON (configuration not stated)
- IC50 (Ornithine decarboxylase): > 50000 nM
- IC50 (T-24 [1]): > 36.6 µM

Structure (SMILES): Cc1ncc(COP(=O)(O)O)c(/C=N/OCC(F)CN)c1O (configuration not stated)
- IC50 (T-24 [2]): 0.6 µM
- IC50 (Ornithine decarboxylase): 5200 nM

Structure (SMILES): C=CCNCC(O)CON (configuration not stated)
- IC50 (T-24 [2]): > 230 µM
- IC50 (Ornithine decarboxylase): 21000 nM

Structure (SMILES): NC[C@H](O)CON
- IC50 (Ornithine decarboxylase): 33 nM
- IC50 (T-24 [1]): 16.3 µM

Structure (SMILES): C#CCNCC(O)CON (configuration not stated)
- IC50 (Ornithine decarboxylase): 8400 nM
- IC50 (T-24 [1]): > 230 µM

Structure (SMILES): CNCC(O)CON (configuration not stated)
- IC50 (Ornithine decarboxylase): 1900 nM
- IC50 (T-24 [1]): > 33.3 µM

Structure (SMILES): NCC(O)CON (configuration not stated)
- IC50 (Ornithine decarboxylase): 39 nM
- IC50 (T-24 [1]): 24.4 µM

Structure (SMILES): NCC(F)CNN (configuration not stated)
- IC50 (Ornithine decarboxylase): 3300 nM
- IC50 (T-24 [1]): 163 µM

Structure (SMILES): CC(C)NCC(O)CON (configuration not stated)
- IC50 (T-24 [2]): > 45.2 µM
- IC50 (Ornithine decarboxylase): 66000 nM

Structure (SMILES): Cc1ncc(COP(=O)(O)O)c(/C=N/OCC(O)CN)c1O (configuration not stated)
- IC50 (T-24 [2]): > 112 µM
- IC50 (Ornithine decarboxylase): 24000 nM

Structure (SMILES): NCC(F)CON (configuration not stated)
- IC50 (Ornithine decarboxylase): 14 nM
- IC50 (T-24 [1]): 2.38 µM

Structure (SMILES): NCCCON
- IC50 (Ornithine decarboxylase): 35 nM
- IC50 (T-24 [1]): 8.34 µM

Structure (SMILES): CS(=O)(=O)OC(CN)CON (configuration not stated)
- IC50 (Ornithine decarboxylase): 1100 nM
- IC50 (T-24 [1]): 111 µM

Structure (SMILES): NC[C@@H](O)CON
- IC50 (Ornithine decarboxylase): 49 nM
- IC50 (T-24 [1]): 20.5 µM

Structure (SMILES): NOCC(O)CON
- IC50 (Ornithine decarboxylase): 670000 nM
- IC50 (T-24 [1]): 181 µM
